In ChEMBL document CHEMBL4513216, “Probing the Open Global Health Chemical Diversity Library for Multistage-Active Starting Points for Next-Generation Antimalarials” (ACS Infect Dis, 2020) one finds cytotoxicity data, which are given here for 97 compounds.

The data set in a line: Toxicity liver stage against HepG2, at 10uM. Type of data set: cell-based. The following applies: human, HepG2-A16-CD81EGFP cells; read-out: INHIBITION
The arrangement: test concentration 10 uM, cell line HepG2-A16-CD81EGFP. A digest of the protocol: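 Uninfected HepG2-A16-CD81EGFP cells, 3 × 10^3 per well, 1536-well, plated on prespotted compound at 10 μM final, parasite-free screening media added to match infected plates; puromycin 10 μM positive, DMSO 0.5% negative; run in parallel with 48 h PbLuc assay at 37 °C, 5% CO2; viability by CellTiter-Glo luminescence, normalized to controls.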

In the case of `Cn1cc(C(=O)N2CC[C@@]3(O)CCN(C4CCCCC4)C[C@H]3C2)cn1`, the cytotoxicity at 10 µM was -131%. Regarding `Cc1nc(C)n(CC2CCCN(CC(=O)N3CCCC3)C2)n1` (configuration not stated), the cytotoxicity at 10 µM was -8.31%. Consider `COc1ccccc1-c1cc(C(=O)N(C)C)nc2c1cnn2C`, for which the cytotoxicity at 10 µM was determined as 7.83%. In the case of `CCOc1ncccc1CNC(=O)Nc1ccc(OC)c(OC)c1` it was -3.82%. In the case of `Cc1nccc(N[C@H]2CN(CC(C)(C)N3CCOCC3)C[C@@H]2C2CC2)n1`, the cytotoxicity at 10 µM was found to be 3.03%. In the case of `CSCCc1c(-c2ccccc2)ncn1CC(C)(C)N1CCCC1`, the cytotoxicity at 10 µM was -47.8%.

As for `CCCC(=O)NC(C)c1nnc2n1CCC2` (configuration not stated), the cytotoxicity at 10 µM was -0.645%. As for `Cc1ccc(NC(=O)N2CCN(Cc3noc(C4CC4)n3)CC2)cc1`, the cytotoxicity at 10 µM turned out to be 4.88%. Turning to `Cc1cnn(CC2CN(Cc3nnc(-c4ccccc4)o3)CCO2)c1` (configuration not stated), the cytotoxicity at 10 µM was -6.61%. Regarding `Cc1nn(C)c(N(C)C)c1CNCc1ccnn1C`, the cytotoxicity at 10 µM was -3.35%. The same measure for `CNC(=O)C1CCCN1c1nc(C)c2ccccc2n1` (configuration not stated): 10.4%. As for `NC(=O)c1ccn(COc2ccccc2Cl)n1`, the cytotoxicity at 10 µM turned out to be 2.96%.

As to `CN(Cc1ncnn1C)C(=O)c1ccccc1NCc1ccccc1`, the cytotoxicity at 10 µM came to 15.3%. As for `Cc1sc(C(=O)N(C)S(C)(=O)=O)cc1-c1ccc(F)cc1`, the cytotoxicity at 10 µM was 0.269%. Consider `CCN(CC)S(=O)(=O)N1C[C@H]2CC[C@@H](C1)N(Cc1cscn1)C2=O`, for which the cytotoxicity at 10 µM was -21.1%. In the case of `CC(CN1CCCC1=O)NC(=O)NCc1ccccc1-n1cccn1` (configuration not stated) it was 3.33%. On to `O=C(NCCCN1CCc2ccccc2C1)c1ccccc1Br`, for which the cytotoxicity at 10 µM was -10.2%. In the case of `Cc1ccc(Cl)cc1NCc1nc2n(n1)CCCCC2`, the cytotoxicity at 10 µM was 5.89%. For the compound `COc1ccc(CNC(=O)CCN2C[C@@H](C)[C@](O)(C3CC3)C2)cc1`, the cytotoxicity at 10 µM was -12.5%. Turning to `Cc1ncc2c(n1)CCCC2NC(=O)c1ccncc1` (configuration not stated), the cytotoxicity at 10 µM was -19.4%. The same measure for `COCCn1ccnc1C1CCCN(c2cc(OC)nc(N)n2)C1` (configuration not stated): 11.2%.

On to `O=C(NCC1CC2(CO1)CN(c1ncccn1)C2)C1CCC1` (configuration not stated), for which the cytotoxicity at 10 µM was -107%. With `CC(C)NC(=O)[C@@H]1CN(Cc2ccc3c(c2)OCO3)C[C@H]2OCC[C@H]21`, the cytotoxicity at 10 µM is 3.65%.

In the case of `COc1ccc(C2(NCc3noc(C4CC4)n3)CCOCC2)cc1`, the cytotoxicity at 10 µM was -6.44%.

Regarding `CCCc1nc(CNCC2CCCN2c2cccnn2)cs1` (configuration not stated), the cytotoxicity at 10 µM was -7.07%. In the case of `NCc1cnn(-c2ccccc2C(=O)NCCc2ccncc2)c1` it was 0.664%. Take `Cc1cc(NCc2noc(C(C)C)n2)nc(-c2ccccc2)n1`: the cytotoxicity at 10 µM was 11%. In the case of `CCc1noc(C(C)N(C)Cc2ccc(OC)c(OC)c2)n1` (configuration not stated), the cytotoxicity at 10 µM was -7.13%. On to `CC(C)NC(=O)c1ccc2nnc(C3CCN(C(=O)NC(C)C)C3)n2c1` (configuration not stated), for which the cytotoxicity at 10 µM is -5.42%. In the case of `O=C(NCCc1cc(N2CCOCC2)nc(NC2CC2)n1)C1CCCO1` (configuration not stated), the cytotoxicity at 10 µM is 2.61%. Consider `Cc1ccc(N2CCC3(CCN(Cc4ccccn4)CC3)CC2)nn1`, for which the cytotoxicity at 10 µM worked out at 7.37%. For `O=C1Nc2ccccc2NC12CCN(c1cccc(C(F)(F)F)n1)CC2`, the cytotoxicity at 10 µM is 2.31%. On to `Cc1ccc(CN(CCCn2ccnc2)Cc2cnc(N(C)C)nc2)s1`, for which the cytotoxicity at 10 µM is -12.6%.

In the case of `COCCNc1ccc(CNC(=O)Nc2cn[nH]c2)cc1`, the cytotoxicity at 10 µM was -2.68%. In the case of `Cc1ccsc1C(=O)N1CCCN(Cc2cscn2)CC1`, the cytotoxicity at 10 µM is -12.4%. The same measure for `CC(=O)N1CC[C@H]2N(C)CC[C@@]2(C(=O)Nc2cccnc2)CC1`: -111%. On to `CCOc1cccc(C(=O)Nc2ccncc2)c1`, for which the cytotoxicity at 10 µM turned out to be 8.59%. On to `CC(C)C(=O)N1CC[C@H]2N(C)CC[C@@]2(C(=O)Nc2cccnc2)CC1`, for which the cytotoxicity at 10 µM is -121%. For the compound `CCOCCC(=O)N1Cc2cnc(-c3ccccc3)nc2C1`, the cytotoxicity at 10 µM is -6.88%. On to `CC(C)c1ccc(OCCC(=O)N(C)CC(N)=O)cc1`, for which the cytotoxicity at 10 µM was found to be 6.77%. For `Cc1nc2cc(OCc3nc(C(=O)NC(CO)CO)co3)ccc2s1`, the cytotoxicity at 10 µM came to 4.01%. For the compound `COC[C@@H]1CCC[C@@]12CN(Cc1ccc(C)s1)CCO2`, the cytotoxicity at 10 µM turned out to be 6.76%.

Turning to `Cc1ccnc(NC(=O)C2(n3cnnn3)CCCCC2)c1`, the cytotoxicity at 10 µM was -0.0864%. The same measure for `COc1ccc(CC(=O)N2CCCC2c2nc(C)c(C)c(O)n2)cc1` (configuration not stated): -17.7%. As for `CNC(=O)Cc1ccc(NC(=O)NC2(c3cccc(F)c3)CC2)cc1`, the cytotoxicity at 10 µM worked out at 5.74%. `CN(Cc1nncn1C)c1nccc(C2CCCC2)n1`: the cytotoxicity at 10 µM is -1.14%.

`CCOc1cccc(C(C)NCc2c(C)nn(C)c2N(C)C)c1` (configuration not stated): the cytotoxicity at 10 µM is 5.22%.

Turning to `NC(=O)CC1CCN(C(=O)NCC2(c3ccccc3F)CC2)CC1`, the cytotoxicity at 10 µM was 35.2%.

On to `CCN(C(C)c1cccc(O)c1)S(=O)(=O)c1cccnc1` (configuration not stated), for which the cytotoxicity at 10 µM came out at 10.8%.

Consider `COc1cc(C(=O)O)cc(I)c1OCC(=O)NCCc1ccccc1`, for which the cytotoxicity at 10 µM is -11.9%. With `CCSc1nnc([C@@H](N)CC(C)C)o1`, the cytotoxicity at 10 µM is -2.39%. Consider `CC(C)CNC(=O)NC(=O)C(C)Nc1cccc(CN2CCOC2=O)c1` (configuration not stated), for which the cytotoxicity at 10 µM was -3.37%.

With `CC(OCC1CC1)C(=O)N1CCCN(Cc2cnn(C)c2)CC1` (configuration not stated), the cytotoxicity at 10 µM turned out to be 2.55%. On to `CCCC(NC(=O)c1ccccn1)c1nnc2ccccn12` (configuration not stated), for which the cytotoxicity at 10 µM is -6.54%.

In the case of `O=C(NCc1ccco1)N1CCOC(c2ccccc2Cl)C1` (configuration not stated), the cytotoxicity at 10 µM is -1.91%. `COc1ccc(N2CCC(NCc3csc(C(C)C)n3)CC2)cc1`: the cytotoxicity at 10 µM is -15.9%. The same measure for `O=C(c1ccc(F)cc1)N(CCCO)S(=O)(=O)c1cccs1`: -6.24%; for `Cc1cccc(N(C)S(=O)(=O)c2cc(C(=O)O)cs2)c1`: -6.12%. `CNc1nc(C2CCCN(C(=O)C(C)(C)OC)C2)nc2c1CN(C)CC2` (configuration not stated): the cytotoxicity at 10 µM is -8.24%. Take `CC(C)N1CCCC1c1cc(C(F)(F)F)[nH]n1` (configuration not stated): the cytotoxicity at 10 µM came to 0.171%. In the case of `Cc1ccc(-c2ncc(C(=O)NCCNC(=O)C(C)C)s2)c(C)c1`, the cytotoxicity at 10 µM is -6.53%. In the case of `O=C(c1ccsc1)N1CCO[C@@H]2CN(Cc3cccs3)C[C@@H]2C1`, the cytotoxicity at 10 µM was -133%. For the compound `Cc1nc(C2CCCN2CC(=O)N(Cc2ccsc2)C2CC2)no1` (configuration not stated), the cytotoxicity at 10 µM is -12.1%. The same measure for `Cc1ccc(CNC(c2ccc(F)cc2)c2nccn2C)o1` (configuration not stated): 0.841%. For `CN1CCc2ncc(CNC(=O)c3cccn3C)n2CC1`, the cytotoxicity at 10 µM is 1.27%. Consider `CCSc1ncc(CN2CCN(c3nc(C)ncc3C)CC2)cn1`, for which the cytotoxicity at 10 µM came out at 27.3%. Turning to `CCC(C)(NCc1nc(C)c(C)o1)c1nccs1` (configuration not stated), the cytotoxicity at 10 µM is -2.05%. Regarding `COCCNC(=O)[C@@H]1CN(c2ncccn2)C[C@H]2OCC[C@H]21`, the cytotoxicity at 10 µM was -68.4%. As for `O=C(NCc1ccco1)N1CCN(Cc2ccc3c(c2)CCO3)CC1`, the cytotoxicity at 10 µM is -2.83%. Take `CCN1CC(C(=O)NCCc2csc(-c3ccncc3)n2)CC1=O` (configuration not stated): the cytotoxicity at 10 µM is -5.64%.

For the compound `CC(C)CNC(=O)c1ccc2c(=O)n(-c3ccccc3)cnc2c1`, the cytotoxicity at 10 µM is -5.52%. Turning to `CC(C)c1cc(Br)ccc1NC(=O)NCC(O)CO` (configuration not stated), the cytotoxicity at 10 µM was found to be 9.45%. The same measure for `CCn1cc(CN2CCCN(C(=O)C3=NN(C)C(=O)CC3)CC2)cn1`: 3.54%. For the compound `Cc1cnn(CC2CN(Cc3nccn3CC(F)(F)F)CCO2)c1` (configuration not stated), the cytotoxicity at 10 µM was -11.7%. As for `CCCc1cc(NC(=O)c2cc(N3CCNC3=O)c(F)cc2F)n[nH]1`, the cytotoxicity at 10 µM came out at 12.3%.

For the compound `CN(Cc1nnc(-c2ccco2)o1)C(C(N)=O)c1cccc(F)c1` (configuration not stated), the cytotoxicity at 10 µM came to 16.7%. `FC(F)(F)C1CCCn2c(CNCc3ccsc3)nnc21` (configuration not stated): the cytotoxicity at 10 µM amounted to 16.5%. On to `COc1ccc2c(=O)n(CC3CCCCN3C)ccc2c1OC` (configuration not stated), for which the cytotoxicity at 10 µM amounted to 3.19%.

On to `O=C(Nc1ccccc1)c1ccc(NCc2ccccc2CO)nn1`, for which the cytotoxicity at 10 µM came out at 4.34%. `CN(C)[C@@H]1CN(Cc2cccnc2)C[C@H]1c1cn(C)c2ccccc12`: the cytotoxicity at 10 µM is 1.44%. `Cc1nc(C(F)(F)F)nc(N2CCC(O)(C(=O)O)CC2)c1C`: the cytotoxicity at 10 µM was 10.4%. As for `O=C(NC1CC1)C(c1ccccc1)N1CCn2c(nnc2C2CC2)C1` (configuration not stated), the cytotoxicity at 10 µM is -6.22%. Take `CNC(=O)C1CCN(C(=O)NCc2ccc(C)n2C)CC1`: the cytotoxicity at 10 µM is -1.81%. Regarding `CN(C)CCOCC1CN(C(=O)[C@H]2CCCO2)Cc2ccnn2C1` (some centres not stated), the cytotoxicity at 10 µM was -0.422%. Regarding `O=C(c1ccc(S(=O)(=O)N2CCSCC2)cc1)N1CCC(O)C1` (configuration not stated), the cytotoxicity at 10 µM was 4.91%. The same measure for `CCN(Cc1ccncc1)CC1(O)CCN(C(=O)c2cccc(C)c2)C1` (configuration not stated): -25.1%; for `CS(=O)(=O)N1CCn2c(C(=O)N3CCOCC3)cnc2C1`: -4.63%; for `Cc1cc(C2CCCN(C(=O)Cc3csc(C(C)C)n3)C2)n[nH]1` (configuration not stated): -7.27%. As to `CCc1c(C)sc2nc3n(CCN4CCCCC4)nc(SC)n3c(=O)c12`, the cytotoxicity at 10 µM came out at 2.68%.

With `CCc1nc2n(n1)CCCC2NC(=O)Nc1cccc(F)c1F` (configuration not stated), the cytotoxicity at 10 µM stood at 2.39%. In the case of `CCC(CN1CCCC1)n1cncc1-c1cnn(Cc2ccccc2)c1` (configuration not stated), the cytotoxicity at 10 µM was found to be 3.92%. The same measure for `O=C(C1CC1)N1CCN(Cc2coc(-c3ccc(Cl)cc3)n2)CC1`: 17.3%; for `CN(C)C(=O)N1Cc2nnn(CC3CC3)c2C(COCC2CC2)C1` (configuration not stated): 8.26%. For the compound `COCCNc1nc(N2CCOCC2)nc2nccnc12`, the cytotoxicity at 10 µM amounted to 4.09%.

As to `Cc1ccc(CN2CC[C@@H](O)[C@@H]2Cc2ccccc2)o1`, the cytotoxicity at 10 µM was found to be 1.73%.

`Cc1ccc(S(=O)(=O)c2ncccc2CN2CCOCC2)cc1`: the cytotoxicity at 10 µM is -41%. In the case of `CN(C)c1ccc(C2CCN(c3cnccn3)CC2)nc1` it was -11.2%.
